Data set [1] relates to Lewis lung cancer (LLC). Briefly: Antitumor activity in Lewis lung cancer. In kind it is in vivo, C57BL/6J male mice. As to conditions: LLC mice; PTX 25 mg/kg; PTX-R 14.4, 28.8, 57.6 mg/kg; 11 day; versus control.
In data set [2] the test system is CTL1, OCT1 and OCT2 in LLC cells. Kind of data set: PTX-R uptake assay with transporter inhibitors. Conditions: 100 μmol/L HC-3, 60 μmol/L quinidine or 60 μmol/L cimetidine, 10 min. The data set is classed as cell-based, mouse. In short, it runs like this: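 LLC cells seeded at 2 × 10^5 cells/mL, grown 48 h, PBS-washed. Preincubated 20 min with inhibitor or PBS, then 4.5 μmol/L test compound ± inhibitor for 10 min. Stopped by three cold PBS washes; lysed 30 min in cold MeOH/0.1% FA containing 100 ng/mL docetaxel internal standard. Extract dried, reconstituted in ACN:H2O 1:9, quantified by LC-MS/MS (MRM).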

The source of these data is article PMC10422108 (Journal of Pharmaceutical Analysis, 2023).

For `CC(=O)O[C@H]1C(=O)[C@@]2(C)[C@H]([C@H](OC(=O)c3ccccc3)[C@]3(O)C[C@H](OC(=O)[C@H](O)[C@@H](NC(=O)c4ccccc4)c4ccccc4)C(C)=C1C3(C)C)[C@]1(OC(C)=O)CO[C@@H]1C[C@@H]2O` [PTX, paclitaxel], the “indices of the spleen and thymus” value in data set [1] is recorded as “notably reduced”. Besides, in data set [2], the “cellular uptake in presence of transporter inhibitors” value is on record as “no influence on PTX transport”.
